Source: ChEMBL document CHEMBL2346500, “Design and synthesis of dual-action inhibitors targeting histone deacetylases and 3-hydroxy-3-methylglutaryl coenzyme A reductase for cancer treatment” (J Med Chem, 2013)

Experiments:
[1] = test system: A549; test: Selectivity index, ratio of IC50 for human HS68 cells to IC50 for human A549 cells; format: functional
[2] = test system: A549; test: Selectivity index, ratio of IC50 for mouse MEF cells to IC50 for human A549 cells; format: functional
[3] = test system: Hs68; test: Cytotoxicity against human HS68 cells after 72 hrs by MTT assay; format: ADME, cell-based; conditions: Hs68, 72 h
[4] = test system: MEF; test: Cytotoxicity against mouse MEF cells after 72 hrs by MTT assay; format: ADME, cell-based
[5] = target: T1, Protein deacetylase HDAC6 (Homo sapiens) (UniProt Q9UBN7); test: Inhibition of HDAC6 in human A549 cells assessed as increase in tubulin acetylation after 24 hrs by Western blotting analysis; format: cell-based
T1 sequence (whole entry): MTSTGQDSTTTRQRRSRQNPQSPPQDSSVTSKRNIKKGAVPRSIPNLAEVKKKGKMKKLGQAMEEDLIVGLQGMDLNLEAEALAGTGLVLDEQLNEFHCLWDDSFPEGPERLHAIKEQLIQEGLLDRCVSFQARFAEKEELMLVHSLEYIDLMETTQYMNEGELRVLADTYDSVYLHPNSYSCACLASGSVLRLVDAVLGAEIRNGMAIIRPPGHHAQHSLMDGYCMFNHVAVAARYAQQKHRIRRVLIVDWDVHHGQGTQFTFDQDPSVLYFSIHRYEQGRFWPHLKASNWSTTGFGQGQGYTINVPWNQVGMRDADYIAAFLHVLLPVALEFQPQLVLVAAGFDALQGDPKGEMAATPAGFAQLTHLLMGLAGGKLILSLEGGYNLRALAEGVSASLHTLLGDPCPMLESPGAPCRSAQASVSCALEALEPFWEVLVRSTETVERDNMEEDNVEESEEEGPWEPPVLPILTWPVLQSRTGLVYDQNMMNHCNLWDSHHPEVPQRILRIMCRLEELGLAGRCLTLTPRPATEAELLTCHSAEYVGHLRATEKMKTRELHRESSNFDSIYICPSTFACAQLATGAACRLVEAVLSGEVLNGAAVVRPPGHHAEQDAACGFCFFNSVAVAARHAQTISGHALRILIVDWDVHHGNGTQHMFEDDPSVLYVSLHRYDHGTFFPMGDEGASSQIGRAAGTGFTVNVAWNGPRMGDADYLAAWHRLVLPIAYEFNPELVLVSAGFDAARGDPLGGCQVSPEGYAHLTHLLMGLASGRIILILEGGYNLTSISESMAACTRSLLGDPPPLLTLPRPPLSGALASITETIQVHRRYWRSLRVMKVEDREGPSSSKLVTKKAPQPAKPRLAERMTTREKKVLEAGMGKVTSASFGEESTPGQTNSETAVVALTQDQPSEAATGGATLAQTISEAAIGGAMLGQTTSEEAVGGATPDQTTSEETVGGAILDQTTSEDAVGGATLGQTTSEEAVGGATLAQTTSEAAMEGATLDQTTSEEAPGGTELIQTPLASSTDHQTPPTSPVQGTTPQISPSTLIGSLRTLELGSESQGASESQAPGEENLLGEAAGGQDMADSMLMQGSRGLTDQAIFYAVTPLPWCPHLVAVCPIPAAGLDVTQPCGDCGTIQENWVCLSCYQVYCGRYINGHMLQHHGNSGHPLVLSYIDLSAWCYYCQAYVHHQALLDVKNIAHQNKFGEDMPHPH
Method in brief: (§1)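 A549 cells (DMEM, 10% FBS, penicillin/streptomycin, 5% CO2) exposed to compounds at indicated doses for 24 h. Cells lysed on ice, total lysates run on SDS–PAGE and immunoblotted with antibodies to acetyl-histone H3, acetyl-tubulin and actin. Loading normalised to β-actin.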

[6] = target: Histone deacetylase (Homo sapiens) (UniProt Q13547+O15379+Q9UBN7+Q92769+Q9UQL6+Q8WUI4+Q9BY41+Q96DB2+P56524+Q9UKV0+Q969S8); test: Inhibition of class 1 HDAC in human A549 cells assessed as increase in histone acetylation after 24 hrs by Western blotting analysis; format: cell-based; method in brief: as §1
[7] = target: T2, 3-hydroxy-3-methylglutaryl-coenzyme A reductase (Homo sapiens, UniProt P04035); test: Inhibition of HMG-CoA reductase in human A549 cells after 5 mins by spectrophotometric analysis
T2 sequence (P04035 whole entry): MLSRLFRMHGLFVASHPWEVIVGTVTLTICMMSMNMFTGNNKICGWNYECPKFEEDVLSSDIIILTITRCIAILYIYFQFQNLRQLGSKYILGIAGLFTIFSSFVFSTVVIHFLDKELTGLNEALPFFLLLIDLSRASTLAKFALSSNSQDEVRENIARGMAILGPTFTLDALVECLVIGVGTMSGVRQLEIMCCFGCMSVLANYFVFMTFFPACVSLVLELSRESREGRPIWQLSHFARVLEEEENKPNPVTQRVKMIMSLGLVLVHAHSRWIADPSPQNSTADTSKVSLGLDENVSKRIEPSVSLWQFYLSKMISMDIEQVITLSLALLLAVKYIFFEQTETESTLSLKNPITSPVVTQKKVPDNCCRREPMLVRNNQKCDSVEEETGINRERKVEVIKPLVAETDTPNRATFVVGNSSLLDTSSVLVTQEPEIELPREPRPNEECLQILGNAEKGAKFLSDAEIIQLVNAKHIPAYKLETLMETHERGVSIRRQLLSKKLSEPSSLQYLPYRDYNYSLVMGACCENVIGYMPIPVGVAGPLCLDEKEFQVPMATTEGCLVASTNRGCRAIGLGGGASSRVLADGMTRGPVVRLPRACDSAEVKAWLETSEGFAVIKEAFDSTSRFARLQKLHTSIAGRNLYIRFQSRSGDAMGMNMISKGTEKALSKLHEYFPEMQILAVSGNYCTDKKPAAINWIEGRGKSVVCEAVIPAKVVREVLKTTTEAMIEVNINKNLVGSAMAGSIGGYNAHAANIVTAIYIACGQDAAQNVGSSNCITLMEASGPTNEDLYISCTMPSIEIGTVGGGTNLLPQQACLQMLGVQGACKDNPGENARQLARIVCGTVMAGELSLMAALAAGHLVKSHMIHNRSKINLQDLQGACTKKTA

[8] = target: T3, Protein deacetylase HDAC6 (Homo sapiens, UniProt Q9UBN7); test: Inhibition of recombinant HDAC6 (unknown origin) after 10 mins by fluorimetric analysis
T3 sequence (Q9UBN7 whole entry): T1 sequence (whole entry)

[9] = target: Histone deacetylase 1 (Homo sapiens, UniProt Q13547); test: Inhibition of recombinant HDAC1 (unknown origin) after 10 mins by fluorimetric analysis
[10] = target: T2, 3-hydroxy-3-methylglutaryl-coenzyme A reductase; test: Inhibition of recombinant HMG-CoA reductase (unknown origin) after 10 mins by spectrophotometric analysis
[11] = target: Histone deacetylase 2 (Homo sapiens, UniProt Q92769); test: Inhibition of recombinant HDAC2 (unknown origin) after 10 mins by fluorimetric analysis
[12] = test system: A549; test: Cytotoxicity against human A549 cells after 72 hrs by MTT assay; format: functional, cell-based; conditions: A549, 72 h

Sequence of Histone deacetylase 1 (Q13547 whole entry): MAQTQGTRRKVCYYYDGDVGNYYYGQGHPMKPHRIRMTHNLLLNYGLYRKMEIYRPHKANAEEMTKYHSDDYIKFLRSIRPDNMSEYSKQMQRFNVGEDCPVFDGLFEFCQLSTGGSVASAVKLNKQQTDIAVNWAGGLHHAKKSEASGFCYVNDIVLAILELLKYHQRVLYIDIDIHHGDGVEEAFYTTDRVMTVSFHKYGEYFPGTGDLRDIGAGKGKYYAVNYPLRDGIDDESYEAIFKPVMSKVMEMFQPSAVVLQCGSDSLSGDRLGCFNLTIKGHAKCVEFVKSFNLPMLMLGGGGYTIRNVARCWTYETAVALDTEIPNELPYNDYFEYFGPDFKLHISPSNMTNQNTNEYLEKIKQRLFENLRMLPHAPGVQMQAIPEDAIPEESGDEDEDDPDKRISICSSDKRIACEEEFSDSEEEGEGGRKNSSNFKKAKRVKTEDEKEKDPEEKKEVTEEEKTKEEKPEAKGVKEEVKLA
Sequence of Histone deacetylase 2 (Q92769 whole entry): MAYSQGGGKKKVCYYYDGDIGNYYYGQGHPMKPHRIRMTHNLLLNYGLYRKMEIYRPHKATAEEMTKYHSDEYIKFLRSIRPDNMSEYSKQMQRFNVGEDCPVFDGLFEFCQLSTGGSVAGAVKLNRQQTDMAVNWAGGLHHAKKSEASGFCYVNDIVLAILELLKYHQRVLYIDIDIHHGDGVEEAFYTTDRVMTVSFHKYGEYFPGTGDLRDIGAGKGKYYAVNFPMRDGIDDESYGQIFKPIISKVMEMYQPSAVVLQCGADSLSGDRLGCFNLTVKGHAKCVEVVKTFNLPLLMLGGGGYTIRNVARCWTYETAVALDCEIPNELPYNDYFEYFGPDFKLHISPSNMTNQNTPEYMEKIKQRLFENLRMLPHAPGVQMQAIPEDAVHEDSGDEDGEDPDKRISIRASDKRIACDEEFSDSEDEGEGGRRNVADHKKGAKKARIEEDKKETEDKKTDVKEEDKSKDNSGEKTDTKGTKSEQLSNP

Row | Compound | Ratio IC50 [1] | Ratio IC50 [2] | IC50 [3] [nM] | IC50 [4] [nM] | inhibition [5] | inhibition [6] | IC50 [7] [nM] | IC50 [8] [nM] | IC50 [9] [nM] | IC50 [10] [nM] | IC50 [11] [nM] | IC50 [12] [nM]
1 | CC(C)c1c(C(=O)Nc2ccccc2)c(-c2ccccc2)c(-c2ccc(F)cc2)n1CC[C@@H](O)C[C@@H](O)CC(=O)NO | >5.7 | >5.7 | > 100000 | > 100000 | Dose-dependent effect | Dose-dependent effect | 5700 | 86.6 | 123 | 12.3 |  | 
2 | O=C(CCCCCCC(=O)Nc1ccccc1)NO [VORINOSTAT] |  |  |  |  |  |  |  |  |  | > 10000 |  | 
3 | CC[C@H](C)C(=O)O[C@H]1C[C@@H](C)C=C2C=C[C@H](C)[C@H](CC[C@@H](O)C[C@@H](O)CC(=O)NO)[C@H]21 | >5.6 | >5.6 | > 100000 | > 100000 | Dose-dependent effect | Dose-dependent effect | 15900 | 51 | 64.8 | 16.8 | 468 | 
4 | CC(C)c1nc(N(C)S(C)(=O)=O)nc(-c2ccc(F)cc2)c1/C=C/[C@@H](O)C[C@@H](O)CC(=O)NO |  |  |  |  | Dose-dependent effect | Dose-dependent effect | 14900 |  |  |  |  | 
5 | CCC(C)(C)C(=O)O[C@H]1C[C@@H](C)C=C2C=C[C@H](C)[C@H](CC[C@@H]3C[C@@H](O)CC(=O)O3)[C@H]21 [SIMVASTATIN] | 1.6 | 2.3 | 26400 | 36700 |  |  |  |  |  |  |  | 16300
6 | CC(C)c1c(C(=O)Nc2ccccc2)c(-c2ccccc2)c(-c2ccc(F)cc2)n1CC[C@@H](O)C[C@@H](O)CC(=O)O [ATORVASTATIN] |  |  |  | 30700 |  |  |  |  |  |  |  | 
7 | C[C@H]1C=C2C=C[C@H](C)[C@H](CC[C@@H]3C[C@@H](O[Si](C)(C)C(C)(C)C)CC(=O)O3)[C@H]2[C@@H](OC(=O)NCc2ccc(-c3cn(CCCCCCC(=O)NO)nn3)cc2)C1 |  |  |  |  | Dose-dependent effect | Dose-dependent effect |  | 34 | 125 |  | 882 | 
8 | C[C@H]1C=C2C=C[C@H](C)[C@H](CC[C@@H]3C[C@@H](O[Si](C)(C)C(C)(C)C)CC(=O)O3)[C@H]2[C@@H](OC(=O)NCCCCCCC(=O)NO)C1 |  |  |  |  |  |  |  | 140 | 122 |  | 658 | 
9 | CCC(C)(C)C(=O)O[C@H]1C[C@@H](C)C=C2C=C[C@H](C)[C@H](CC[C@@H](O)C[C@@H](O)CC(=O)NO)[C@H]21 | >5 | >5 | > 100000 | > 100000 | Dose-dependent effect | Dose-dependent effect | 7900 | 69.5 | 63.4 | 13.1 | 414 | 
10 | C[C@H]1C=C2C=C[C@H](C)[C@H](CC[C@@H]3C[C@@H](O[Si](C)(C)C(C)(C)C)CC(=O)O3)[C@H]2[C@@H](OC(=O)Nc2ccc(-c3cn(CCCCCCC(=O)NO)nn3)cc2)C1 |  |  |  |  | Dose-dependent effect | Dose-dependent effect |  | 127 | 159 |  | 463 | 
11 | CC[C@H](C)C(=O)O[C@H]1C[C@@H](C)C=C2C=C[C@H](C)[C@H](CC[C@@H]3C[C@@H](O)CC(=O)O3)[C@H]21 [LOVASTATIN] |  |  | 23200 | 35000 |  |  |  |  |  |  |  | 
